Source: ChEMBL document CHEMBL1121475, “Inhibitors of indoleethylamine N-methyltransferase. Derivatives of 3-methyl-2-thiazolidinimine. In vitro, in vivo, and metabolic studies” (J Med Chem, 1980)

How the values were obtained:
Oryctolagus cuniculus [1] = assay: 200 mg/kg of [14C]- radiolabeled compound was intravenously (gavage) injected in rabbit4, and radioactivity content in feces was estimated at total hours; format: ADME, organism-based; details: rabbit, in vivo, po, in the assay text read “orally (gavage) administered” for “intravenously (gavage) injected”
In short: (§1)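 Rabbit given two 100 mg/kg gavage doses of [14C]-labelled drug, 2 h apart, 204.6 dpm/μg, 6.66 mg/mL in water/0.1 N HCl. Rabbit 2 was killed 2 h after the last dose and liver, lung, kidney and plasma taken (μg equivalents/g; tissue:plasma ratio). Rabbit 4 gave urine over 0-4, 0-24, 24-48 and 48-72 h and feces over 0-48 h, as % of dose.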

Oryctolagus cuniculus [2] = assay: Evaluation of formation of 3-Methyl-thiazolidin-2-ylideneamine from the radiolabeled compound, orally administered, from rabbit 3 urine was analyzed at 0-2 hr by Gas-liquid chromatographic analysis; format: ADME, organism-based; details: in vivo, po, in the assay text read “0-24 hr” for “0-2 hr”
In short: (§2)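 Rabbits 3 (single 100 mg/kg) and 4 (two 100 mg/kg doses 2 h apart) were gavaged with [14C]-labelled parent amide (204.6 dpm/μg). They were not killed; urine was collected 0-24 h. The metabolite was quantified by GLC of trimethylsilylated extracts against an internal-standard peak-height-ratio curve. Results are given as % of urinary radioactivity or % of administered dose, mean of two determinations.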

Oryctolagus cuniculus [3] = assay: Percent of 3-Methyl-thiazolidin-2-ylideneamine as administered dose was reported in rabbit 2; format: ADME, organism-based; details: in vivo
Oryctolagus cuniculus [4] = assay: Evaluation of formation of 3-Methyl-thiazolidin-2-ylideneamine from the radiolabeled compound, orally administered, from rabbit 2,4 plasma was analyzed by Gas-liquid chromatographic analysis; format: ADME, organism-based; details: in vivo, po
In short: (§3)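 Rabbit 2 was gavaged twice with [14C]-labelled parent amide, 100 mg/kg each dose (204.6 dpm/μg), 2 h apart, and killed 2 h after the second dose. Urine (0-4 h), blood, liver, lung and kidney were taken. The metabolite was measured by GLC of trimethylsilyl derivatives (3% OV-210, 95 °C, internal standard 3-ethyl-2-thiazolidinimine). Values are % of radioactivity as metabolite, mean of two determinations.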

Oryctolagus cuniculus [5] = assay: Radioactivity measurements were performed following oral administration of the 100 mg/kg in rabbit 6 after 2 hr in plasma; format: ADME, organism-based; parameters: dose 100 mg/kg, route oral; details: in vivo
In short: (§4)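 Male rabbits (900-1060 g) received [14C]-labelled parent amide, 100 mg/kg (251.7 dpm/μg, pH about 4.5), by gavage. At 2 or 6 h they were killed by air injection into the ear vein. Blood was drawn by cardiac puncture; brain and lung were homogenized in water (1 g = 10 mL). Radioactivity is expressed as μg equivalents of parent per g or mL.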

Oryctolagus cuniculus [6] = assay: 100 mg/kg of [14C]- radiolabeled compound was orally (gavage) administered in rabbit 1, and radioactivity content in lung was estimated; details: in vivo, po
Oryctolagus cuniculus [7] = assay: 200 mg/kg of [14C]- radiolabeled compound was intravenously (gavage) injected in rabbit4, and radioactivity content in feces was estimated at 0-48 hr; format: ADME, organism-based; details: rabbit, in vivo, po, in the assay text read “orally (gavage) administered” for “intravenously (gavage) injected”; in short: as §1
Oryctolagus cuniculus [8] = assay: 100 mg/kg of [14C]- radiolabeled compound was orally (gavage) administered in rabbit3, and radioactivity content in urine was estimated at 48-72 h; details: rabbit, in vivo, po
Oryctolagus cuniculus [9] = assay: 100 mg/kg of [14C]- radiolabeled compound was orally administered in rabbit3, and radioactivity content in urine was estimated at 0-24 hr; details: rabbit, in vivo, po
[10] = system: Indolethylamine N-methyltransferase (Oryctolagus cuniculus); assay: In vivo evaluation of specific activity against rabbit lung Indoleethylamine-N-methyltransferase at intravenous dose of 5 mg/kg
Oryctolagus cuniculus [11] = assay: 100 mg/kg of [14C]- radiolabeled compound was orally administered in rabbit3, and radioactivity content in feces was estimated at 0-48 hr; details: rabbit, in vivo, po
Oryctolagus cuniculus [12] = assay: Radioactivity measurements were performed following oral administration of the 100 mg/kg in rabbit 5 after 2 hr in plasma; format: ADME, organism-based; parameters: dose 100 mg/kg, route oral; details: in vivo; in short: as §4
Oryctolagus cuniculus [13] = assay: Percent of 3-Methyl-thiazolidin-2-ylideneamine as administered dose was reported in rabbit 3 by Gas-liquid chromatographic analysis; format: ADME, organism-based; details: in vivo; in short: as §2
Oryctolagus cuniculus [14] = assay: 100 mg/kg of [14C]- radiolabeled compound was orally (gavage) administered in rabbit3, and radioactivity content in urine was estimated at 24-48 h; details: rabbit, in vivo, po
Oryctolagus cuniculus [15] = assay: Evaluation of formation of 3-Methyl-thiazolidin-2-ylideneamine from the radiolabeled compound, orally administered, from rabbit 2,4 kidney was analyzed by Gas-liquid chromatographic analysis; format: ADME, organism-based; details: in vivo, po; in short: as §3
Oryctolagus cuniculus [16] = assay: Evaluation of formation of 3-Methyl-thiazolidin-2-ylideneamine from the radiolabeled compound, orally administered, from rabbit 4 urine was analyzed at 0-2 hr by Gas-liquid chromatographic analysis; format: ADME, organism-based; details: in vivo, po, in the assay text read “0-24 hr” for “0-2 hr”; in short: as §2
Oryctolagus cuniculus [17] = assay: 100 mg/kg of [14C]- radiolabeled compound was orally administered in rabbit3, and radioactivity content in urine was estimated at total hours; details: rabbit, in vivo, po
Oryctolagus cuniculus [18] = assay: Radioactivity measurements were performed following oral administration of the 100 mg/kg in rabbit 5 after 2 hr lung; format: ADME, organism-based; parameters: dose 100 mg/kg, route oral; details: in vivo; in short: as §4
Oryctolagus cuniculus [19] = assay: 100 mg/kg of [14C]- radiolabeled compound was orally administered in rabbit1, and radioactivity content in urine was estimated at 0-2 hr; details: rabbit, in vivo, po
Oryctolagus cuniculus [20] = assay: Evaluation of formation of 3-Methyl-thiazolidin-2-ylideneamine from the radiolabeled compound, orally administered, from rabbit 1 urine was analyzed at 0-2 hr by Gas-liquid chromatographic analysis; details: in vivo, po
Oryctolagus cuniculus [21] = assay: 100 mg/kg of [14C]- radiolabeled compound was orally (gavage) injected in rabbit 1 lung, and radioactivity content in feces was estimated at; format: ADME, organism-based; details: in vivo, po
In short: (§5)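 Rabbit given 100 mg/kg [14C]-labelled drug by gavage, 204.6 dpm/μg, in water/0.1 N HCl at 6.66 mg/mL. Rabbit 1 was killed at 2 h and liver, lung, kidney and blood taken; tissue values are μg equivalents/g and tissue:plasma ratio. Rabbit 3 was kept for urine (0-24, 24-48, 48-72 h) and feces (0-48 h), expressed as % of dose.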

Oryctolagus cuniculus [22] = assay: 100 mg/kg of [14C]- radiolabeled compound was orally (gavage) injected in rabbit1plasma, and radioactivity content in feces was estimated; format: ADME, organism-based; details: rabbit, in vivo, po; in short: as §5
Oryctolagus cuniculus [23] = assay: Evaluation of formation of 3-Methyl-thiazolidin-2-ylideneamine from the radiolabeled compound, orally administered, from rabbit 1,2 liver was analyzed by Gas-liquid chromatographic analysis; format: ADME, organism-based; details: in vivo, po
In short: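 Rabbit 1 was given [14C]-labelled parent amide, 100 mg/kg (204.6 dpm/μg), orally by gavage and killed 2 h later. Urine (0-2 h), blood, liver, lung and kidney were collected. Samples were extracted, trimethylsilylated with BSA/pyridine at 70 °C for 12-16 h, and run by GLC on 3% OV-210 at 95 °C against the internal standard 3-ethyl-2-thiazolidinimine. Output is % of radioactivity present as the metabolite, mean of two determinations.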

[24] = Dose that causes approximately 50% lethality in mice, when given intraperitoneally; Value ranges from 1000-1500; format: ADME, organism-based; details: mouse, in vivo, ip

CN1CCS/C1=N\C(=O)CCC(=O)/N=C1/SCCN1C
Administered dose (Oryctolagus cuniculus [1]): 94% | Radioactivity (Oryctolagus cuniculus [2]): 51.3% | Administered dose (Oryctolagus cuniculus [3]): 10.8% | Radioactivity (Oryctolagus cuniculus [4]): 48.9% | Radioactivity level (Oryctolagus cuniculus [5]): 21.1 µg/mL | Radioactivity concentration (Oryctolagus cuniculus [6]): 36.3 µg/g | Administered dose (Oryctolagus cuniculus [7]): 6% | Administered dose (Oryctolagus cuniculus [8]): 0.2% | Administered dose (Oryctolagus cuniculus [9]): 85.9% | Specific activity [10]: 37000 dpm | Administered dose (Oryctolagus cuniculus [11]): 3.8% | Radioactivity level (Oryctolagus cuniculus [12]): 14.2 µg/mL | Administered dose (Oryctolagus cuniculus [13]): 41.2% | Administered dose (Oryctolagus cuniculus [14]): 0.8% | Radioactivity (Oryctolagus cuniculus [15]): 65.3% | Radioactivity (Oryctolagus cuniculus [16]): 48.7% | Administered dose (Oryctolagus cuniculus [17]): 86.9% | Radioactivity level (Oryctolagus cuniculus [18]): 36.4 µg/g | Administered dose (Oryctolagus cuniculus [19]): 48.8% | Percent of urinary radioactivity (Oryctolagus cuniculus [20]): 57.2% | Tissue to plasma ratio (Oryctolagus cuniculus [21]): 1.5 | Plasma concentration (Oryctolagus cuniculus [22]): 23.5 µg/g | Radioactivity (Oryctolagus cuniculus [23]): 37.9% | LD50 [24]: 1000 mg/kg
